Consider 22 compounds from ChEMBL document CHEMBL5252662, “Rimonabant-Based Compounds Bearing Hydrophobic Amino Acid Derivatives as Cannabinoid Receptor Subtype 1 Ligands” (ACS Med Chem Lett, 2023).

Activity calls are given as the source filed them. The rule behind the calls is not given here.

Test [1] addresses T1, Cannabinoid receptor 1 (Rattus norvegicus, UniProt P20272). Briefly: Displacement of [3H]-WIN55212-2 from CB1R in rat brain membranes incubated for 60 mins by radioligand competitive binding assay. The class given is cell membranes, Membrane. Background: Loss of bound radioactivity is the signal in a displacement assay; it reports binding, not function.
Test [2] has as its system Mus musculus. The experiment in a line: Induction of food uptake in CD-1 mouse model at 10 mg/kg, ip measured after 1 hr. The class given is functional, organism-based. In short, it runs like this:
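Mice dosed i.p. at 10 mg/kg and left 30 min. Each was then placed in an individual cage with 2 g of standard chow, and intake was measured over a 1 h test. Mean ± SEM from the same seven mice at each dose, compared with vehicle-treated animals.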

For test [3], the system named is Mus musculus. The experiment in a line: Anti-inflammatory activity against zymosan-induced paw edema CD-1 mouse model assessed as reduction of increased paw volume at 100 ug,sc administered 30 mins prior to zymosan challenge and measured after 1 to 4 hrs. The class given is functional, organism-based. As to conditions: dose 100.0 µg, time lower […], time upper […].

In test [4] the test system is Mus musculus. The experiment in a line: Antinociceptive activity in CD-1 mouse assessed as increase in response time to thermal nociceptive stimuli at 10 ug, icv measured at 15 to 120 mins. The class given is functional, organism-based. As to conditions: dose 10.0 µg, time lower […], time upper […]. Put shortly:
(§1)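 Single i.c.v. injection of 10 μg/10 μL; vehicle saline with 0.1% v/v DMSO. Response latency to thermal stimulus on hot plate recorded over time after dosing. Expressed as % maximum possible effect (%MPE) ± SEM, N = 7.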

Test [5] has as its target T1, Cannabinoid receptor 1. Briefly: Agonist activity at rat brain membrane CB1 receptor assessed as stimulation of [35S]GTPgammaS binding incubated for 60 mins. The class given is cell membranes. (Binding of GTPγS marks nucleotide exchange on a G protein.)
In test [6] the target is Cannabinoid receptor 1 (Rattus norvegicus) (UniProt P20272). Briefly: Agonist activity at rat brain membrane CB1 receptor assessed as stimulation of [35S]GTPgammaS binding incubated for 60 mins relative to control. The class given is cell membranes. As to conditions: filed as agonist.
Chain of Cannabinoid receptor 1 (Rattus norvegicus) (P20272 whole entry): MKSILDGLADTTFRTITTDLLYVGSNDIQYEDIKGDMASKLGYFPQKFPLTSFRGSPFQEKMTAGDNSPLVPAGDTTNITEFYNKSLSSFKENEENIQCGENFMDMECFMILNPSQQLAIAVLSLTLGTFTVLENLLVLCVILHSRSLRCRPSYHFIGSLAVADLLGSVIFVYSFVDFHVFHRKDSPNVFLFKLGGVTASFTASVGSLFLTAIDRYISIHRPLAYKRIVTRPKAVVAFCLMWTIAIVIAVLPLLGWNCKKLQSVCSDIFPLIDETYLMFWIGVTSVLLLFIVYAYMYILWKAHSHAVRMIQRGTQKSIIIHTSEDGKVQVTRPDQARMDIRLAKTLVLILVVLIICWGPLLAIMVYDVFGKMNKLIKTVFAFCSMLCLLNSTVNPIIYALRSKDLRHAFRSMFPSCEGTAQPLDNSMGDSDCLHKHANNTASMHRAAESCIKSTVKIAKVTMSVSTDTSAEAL
Test [7] deals with Mus musculus. Briefly: Antinociceptive activity in CD-1 mouse assessed as increase in response time to thermal nociceptive stimuli at 10 ug, icv measured after 60 mins by hot plate test. The class given is functional, organism-based. As to conditions: dose 10.0 µg. In short, it runs like this:
as §1
For orientation: Hot-plate and tail-flick tests time the reaction to a heat stimulus.

T1 sequence (P20272 whole entry): as above

In the case of `CC(C)(C)[C@H](NC(=O)c1cc(-n2cccc2)n(-c2ccc(Cl)cc2)n1)C(=O)O`, the Ki (as a rule, the dissociation constant of the complex between target and ligand, obtained from inhibition or displacement) on Cannabinoid receptor 1 [1] is recorded as “Not Active”. Turning to `COC(=O)[C@@H](NC(=O)c1cc(-n2cccc2)n(-c2ccccc2)n1)C(C)(C)C`, the outcome in the test with Mus musculus [2] was Active. On the same count and under the same terms, as for `COC(=O)[C@@H](NC(=O)c1cc(-n2cccc2)n(-c2ccc(Cl)cc2)n1)C(C)C`, the entry is “inactive”. `CC(C)[C@H](NC(=O)c1cc(-n2cccc2)n(-c2ccccc2)n1)C(=O)O`: the Ki entry on Cannabinoid receptor 1 [1] was “Not Active”. For `CNC(=O)[C@@H](NC(=O)c1nn(-c2ccc(Cl)cc2)c(-n2cccc2)c1C)C(C)(C)C`, the outcome in the test on Mus musculus [2], in the test with Mus musculus [3] and in the test on Mus musculus [4] was Active.

`Cc1c(C(=O)N[C@H](C(=O)O)C(C)(C)C)nn(-c2ccc(Cl)cc2Cl)c1-n1cccc1Cl`: the Ki result at Cannabinoid receptor 1 [1] is “Not Active”. Take `Cc1c(C(=O)N[C@H](C(N)=O)C(C)C)nn(-c2ccc(Cl)c(Cl)c2)c1-n1cccc1Cl`: the Ki on Cannabinoid receptor 1 [1] (read-out: Ki) came to 446 nM. The EC50 (commonly the concentration that produces a half-maximal response) on Cannabinoid receptor 1 [5] was found to be 849 nM. The Emax (in general, the maximal effect, on the per cent scale that the assay sets) in test [6] worked out at 60%. As to `CC(C)(C)[C@H](NC(=O)c1cc(-n2cccc2)n(-c2ccccc2)n1)C(=O)O`, on Cannabinoid receptor 1 [1], the Ki result is listed as “Not Active”. On to `Cc1c(C(=O)N[C@H](C(N)=O)C(C)(C)C)nn(-c2ccc(Cl)c(Cl)c2)c1-n1cccc1Cl`, for which the Ki on Cannabinoid receptor 1 [1] (read-out: Ki) was found to be 45 nM. Further, on Cannabinoid receptor 1 [5], the EC50 was determined as 1870 nM. Further, the Emax in test [6] was 70%. Moreover, in the test on Mus musculus [2], the outcome was inactive.

Regarding `COC(=O)[C@@H](NC(=O)c1nn(-c2ccc(Cl)cc2Cl)c(-n2cccc2Cl)c1C)C(C)C`, the outcome with Mus musculus [2] was Active.

On to `Cc1c(C(=O)N[C@H](C(N)=O)C(C)(C)C)nn(-c2ccc(Cl)cc2)c1-n1cccc1`, for which the outcome in the test on Mus musculus [2] was inactive. In the case of `Cc1c(C(=O)N[C@H](C(=O)O)C(C)C)nn(-c2ccc(Cl)cc2)c1-n1cccc1`, the Ki result at Cannabinoid receptor 1 [1] is listed as “Not Active”. With `Cc1c(C(=O)N[C@H](C(=O)O)C(C)C)nn(-c2ccc(Cl)cc2Cl)c1-n1cccc1Cl`, the Ki result at Cannabinoid receptor 1 [1] is “Not Active”.

Consider `CNC(=O)[C@@H](NC(=O)c1nn(-c2ccc(Cl)cc2Cl)c(-n2cccc2Cl)c1C)C(C)(C)C`, for which the Ki entry on Cannabinoid receptor 1 [1] is “Not Active”. Same read-out and setting: as for `CC(C)[C@H](NC(=O)c1cc(-n2cccc2)n(-c2ccccc2)n1)C(N)=O`, the entry is “Not Active”. As to `Cc1c(C(=O)c2cccc3ccccc23)c2cccc3c2n1[C@H](CN1CCOCC1)CO3`, the result in the test with Mus musculus [7] was Active. In the case of `Cc1c(C(=O)N[C@H](C(=O)O)C(C)C)nn(-c2ccccc2)c1-n1cccc1`, the Ki entry at Cannabinoid receptor 1 [1] is “Not Active”. For the compound `Cc1c(C(=O)N[C@H](C(=O)O)C(C)(C)C)nn(-c2ccccc2)c1-n1cccc1`, on Cannabinoid receptor 1 [1], the Ki entry is reported as “Not Active”. The same measure, in the same setting: with `CC(C)[C@H](NC(=O)c1cc(-n2cccc2)n(-c2ccc(Cl)cc2)n1)C(=O)O` the entry was “Not Active”. Regarding `COC(=O)[C@@H](NC(=O)c1cc(-n2cccc2)n(-c2ccc(Cl)cc2)n1)C(C)(C)C`, the outcome in the test with Mus musculus [2] was inactive.

As to `COC(=O)[C@@H](NC(=O)c1nn(-c2ccc(Cl)cc2)c(-n2cccc2)c1C)C(C)(C)C`, the result with Mus musculus [2] was inactive. Same read-out and setting: with `Cc1c(C(=O)N[C@H](C(N)=O)C(C)(C)C)nn(-c2ccccc2)c1-n1cccc1` the entry was “inactive”.
